Ki data for one compound are collected here from BindingDB's records for doi:10.1016/j.bmcl.2007.06.010 (Institut Henri Beaufour, 2007).

Each structure is given as a SMILES string.

In the experiment the target is Melanocortin receptor 4 (Homo sapiens, UniProt P32245). Put plainly: Displacement of [125I]NDP-alphaMSH from human melanocortin 4 receptor expressed in CHOK1 cells. The gist of the method:
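Membranes from CHO-K1 cells stably expressing human MC1, MC3, MC4 or MC5 receptor, 1–10 µg protein/well, in 50 mM Tris-HCl pH 7.4 with 0.2% BSA, 5 mM MgCl2, 1 mM CaCl2, 0.1 mg/mL bacitracin. Incubated with increasing test compound and 0.1–0.3 nM [125I]NDP-α-MSH, 90–120 min at 37 °C depending on subtype. Filtration on PEI-presoaked GF/C filters, cold buffer washes, radioactivity counted; nonlinear regression; three independent measurements.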
(In a radioligand displacement assay an active substance lowers the binding of a labelled ligand.)

Chain of Melanocortin receptor 4 (P32245 whole entry): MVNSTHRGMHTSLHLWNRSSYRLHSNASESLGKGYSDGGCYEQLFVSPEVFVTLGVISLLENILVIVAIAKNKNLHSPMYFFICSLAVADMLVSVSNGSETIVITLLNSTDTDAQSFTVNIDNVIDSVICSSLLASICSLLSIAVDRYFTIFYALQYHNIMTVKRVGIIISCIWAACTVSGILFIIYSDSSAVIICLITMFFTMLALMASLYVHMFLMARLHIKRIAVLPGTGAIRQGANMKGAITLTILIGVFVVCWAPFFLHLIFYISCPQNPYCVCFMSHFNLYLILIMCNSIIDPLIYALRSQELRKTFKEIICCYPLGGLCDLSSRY

`CC(C)CCN(CCC(C)C)C(=O)c1ccc2nc(NCc3ccccc3)n(CCCN3CCCCC3)c2c1` [2-(benzylamino)-N,N-diisopentyl-3-(3-(piperidin-1-yl)propyl)-3H-benzo[d]imidazole-5-carboxamide] showed a Ki of 17 nM.

By Ki is commonly meant a dissociation constant, usually derived from enzyme kinetics or from competition with a known ligand. A high value points to a looser hold on the target.
